Measurements taken from ChEMBL document CHEMBL4020827, “Targeting Multiple Effector Pathways in Pancreatic Ductal Adenocarcinoma with a G-Quadruplex-Binding Small Molecule” (J Med Chem, 2018).
Active and inactive are the calls of the source. The calls are words filed in the database; no cut-off is given here.

Experiments:
PANC-1 [1] = assay: Effect on PAK1 gene expression in human PANC1 cells at 400 nM after 6 hrs by RNA sequence analysis relative to control; type: functional
PANC-1 [2] = assay: Effect on GLI1 gene expression in human PANC1 cells at 400 nM after 6 hrs by RNA sequence analysis relative to control; type: functional
Outline: (§1)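 PANC-1 (0.35 x 10^6) or MIA PaCa-2 (1.5 x 10^6) cells seeded overnight in 60 mm plates, then exposed to 400 nM compound for 6 or 24 h; untreated cells as controls. Cells were mycoplasma-free and STR-certified. Differential expression by RNA-seq, called at FDR < 0.1.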

MIA PaCa-2 [3] = assay: Effect on GLI2 gene expression in human MIAPaCa2 cells at 400 nM after 6 hrs by RNA sequence analysis relative to control; type: functional; outline: as §1
MIA PaCa-2 [4] = assay: Effect on PIK3R2 gene expression in human MIAPaCa2 cells at 400 nM after 6 hrs by RNA sequence analysis relative to control; type: functional
PANC-1 [5] = assay: Effect on GLI1 gene expression in human PANC1 cells at 400 nM after 24 hrs by RNA sequence analysis relative to control; type: functional; outline: as §1
PANC-1 [6] = assay: Effect on RPTOR gene expression in human PANC1 cells at 400 nM after 24 hrs by RNA sequence analysis relative to control; type: functional
Outline: (§2)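 RNA-seq: cells seeded overnight in 60 mm plates (PANC-1 0.35 x 10^6, MIA PaCa-2 1.5 x 10^6 cells/well), then exposed to 400 nM compound for 6 or 24 h against untreated controls. Cell lines mycoplasma-free by RNA-capture ELISA and STR-profiled. Differentially expressed genes called at FDR < 0.1.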

PANC-1 [7] = assay: Effect on PIK3R2 gene expression in human PANC1 cells at 400 nM after 6 hrs by RNA sequence analysis relative to control; type: functional
PANC-1 [8] = assay: Effect on CTBP1 gene expression in human PANC1 cells at 400 nM after 6 hrs by RNA sequence analysis relative to control; type: functional; outline: as §1
MIA PaCa-2 [9] = assay: Effect on SHANK2 gene expression in human MIAPaCa2 cells at 400 nM after 6 hrs by RNA sequence analysis relative to control; type: functional; outline: as §2
PANC-1 [10] = assay: Effect on PLXNA1 gene expression in human PANC1 cells at 400 nM after 6 hrs by RNA sequence analysis relative to control; type: functional
Homo sapiens [11] = species on record: Homo sapiens; assay: Stabilization of G-quadruplex DNA in human PANC1 cells assessed as increase in BG4 foci at 400 nM after 6 to 24 hrs by FITC/Cy5/DAPI staining based immunofluorescence assay; type: cell-based
[12] = Drug uptake in tumor at flank region of CD-1 nude mouse xenografted with human MIAPaCa2 cells at 15 mg/kg, iv measured after 4 hrs; type: ADME, organism-based, Neoplasm; settings: in vivo
MIA PaCa-2 [13] = assay: Effect on SMO gene expression in human MIAPaCa2 cells at 400 nM after 24 hrs by RNA sequence analysis relative to control; type: functional; outline: as §2
MIA PaCa-2 [14] = assay: Effect on PFKFB4 gene expression in human MIAPaCa2 cells at 400 nM after 24 hrs by RNA sequence analysis relative to control; type: functional
PANC-1 [15] = assay: Effect on ULK1 gene expression in human PANC1 cells at 400 nM after 6 hrs by RNA sequence analysis relative to control; type: functional; outline: as §2
MIA PaCa-2 [16] = assay: Effect on CTBP1 gene expression in human MIAPaCa2 cells at 400 nM after 6 hrs by RNA sequence analysis relative to control; type: functional; outline: as §1
MIA PaCa-2 [17] = assay: Effect on GLI2 gene expression in human MIAPaCa2 cells at 400 nM after 24 hrs by RNA sequence analysis relative to control; type: functional; outline: as §1
PANC-1 [18] = assay: Effect on PRDM16 gene expression in human PANC1 cells at 400 nM after 6 hrs by RNA sequence analysis relative to control; type: functional
MIA PaCa-2 [19] = assay: Effect on TEAD4 gene expression in human MIAPaCa2 cells at 400 nM after 6 hrs by RNA sequence analysis relative to control; type: functional; outline: as §2
PANC-1 [20] = assay: Effect on PCK2 gene expression in human PANC1 cells at 400 nM after 6 hrs by RNA sequence analysis relative to control; type: functional
MIA PaCa-2 [21] = assay: Effect on TEAD3 gene expression in human MIAPaCa2 cells at 400 nM after 24 hrs by RNA sequence analysis relative to control; type: functional; outline: as §2
MIA PaCa-2 [22] = assay: Effect on PCK2 gene expression in human MIAPaCa2 cells at 400 nM after 24 hrs by RNA sequence analysis relative to control; type: functional
Homo sapiens [23] = species on record: Homo sapiens; assay: Stabilization of G-quadruplex DNA in human PANC1 cells assessed as increase in 53BP1 foci at 400 nM after 24 hrs by FITC/Cy5/DAPI staining based immunofluorescence assay relative to control; type: cell-based
Outline: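 PANC-1 cells (8 x10^4 on coverslips) treated 24 h at 37 °C, or left untreated. Fixed in 4% paraformaldehyde, permeabilized with 0.1% Triton X-100, blocked in 2% milk. Stained with BG4 (20 nM), anti-FLAG and anti-53BP1, then Alexa-488/647 secondaries with DAPI. Deconvolved 100x z-stacks, 50-100 nuclei per replicate, three biological replicates; nuclear foci counted.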

MIA PaCa-2 [24] = assay: Effect on SHANK2 gene expression in human MIAPaCa2 cells at 400 nM after 24 hrs by RNA sequence analysis relative to control; type: functional; outline: as §2
PANC-1 [25] = assay: Effect on TEAD4 gene expression in human PANC1 cells at 400 nM after 24 hrs by RNA sequence analysis relative to control; type: functional; outline: as §2
MIA PaCa-2 [26] = assay: Effect on PIK3R3 gene expression in human MIAPaCa2 cells at 400 nM after 6 hrs by RNA sequence analysis relative to control; type: functional
[27] = Binding affinity to 5'-FAM/3'-TAMRA labeled KRAS21 promoter G-quadruplex DNA (unknown origin) assessed as change in melting temperature at 1 uM by FRET assay
Outline: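 FRET melting of FAM/TAMRA dual-labelled promoter G4 oligonucleotides, 400 nM, annealed at 95 °C for 10 min in 60 mM potassium cacodylate (pH 7.4) then cooled to RT. Ligand at 1 μM in solution with 50 mM K+. Fluorescence (ex 450–495, em 515–545 nm) read every 0.5 °C over 30–100 °C with a 30 sec hold per step. ΔTm from curve fitting; triplicate measurements.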

PANC-1 [28] = assay: Effect on IGF2 gene expression in human PANC1 cells at 400 nM after 6 hrs by RNA sequence analysis relative to control; type: functional; outline: as §1
BXPC-3 = assay: Growth inhibition of human BxPC3 cells after 96 hrs by SRB assay; type: functional, cell-based; settings: BXPC-3, 96 h
Outline: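 Cell lines kept at 37 °C, 5% CO2 in medium with 10% FBS and 2 mM L-glutamine. Compound dissolved in water, filter-sterilised, 10 mM stock diluted into media. Growth read by 96 h sulforhodamine B assay, absorbance at 540 nm. IC50 taken from mean absorbance per concentration as % of untreated wells, >3 individual determinations with standard deviations.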

MIA PaCa-2 [29] = assay: Effect on TEAD3 gene expression in human MIAPaCa2 cells at 400 nM after 6 hrs by RNA sequence analysis relative to control; type: functional; outline: as §2

## O=C1c2ccc3c4c(c(NCCN5CCCC5)cc(c24)C(=O)N1CCCN1CCOCC1)C(=O)N(CCCN1CCOCC1)C3=O
PANC-1 [1]
  log2FC: -0.54
PANC-1 [2]
  log2FC: 0.03
MIA PaCa-2 [3]
  log2FC: -1.17
MIA PaCa-2 [4]
  log2FC: -0.55
PANC-1 [5]
  log2FC: -0.57
PANC-1 [6]
  log2FC: -0.5
PANC-1 [7]
  log2FC: -0.45
PANC-1 [8]
  log2FC: -0.66
MIA PaCa-2 [9]
  log2FC: -1.87
PANC-1 [10]
  log2FC: -0.84
Homo sapiens [11]
  Activity: Active
[12]
  Drug uptake: Active
MIA PaCa-2 [13]
  log2FC: -1.21
MIA PaCa-2 [14]
  log2FC: -0.93
PANC-1 [15]
  log2FC: 0.19
MIA PaCa-2 [16]
  log2FC: -0.52
MIA PaCa-2 [17]
  log2FC: -1.24
PANC-1 [18]
  log2FC: -2.4
MIA PaCa-2 [19]
  log2FC: -0.79
PANC-1 [20]
  log2FC: -0.01
MIA PaCa-2 [21]
  log2FC: -0.66
MIA PaCa-2 [22]
  log2FC: -0.82
Homo sapiens [23]
  fold change (FC): 2
MIA PaCa-2 [24]
  log2FC: -1.96
PANC-1 [25]
  log2FC: -0.47
MIA PaCa-2 [26]
  log2FC: -0.28
[27]
  ΔTm: 11 °C
PANC-1 [28]
  log2FC: -1.15
BXPC-3
  IC50: 19 nM
MIA PaCa-2 [29]
  log2FC: -1.06
